miR-122 sensor: miR-122 Renilla sensor signal increase in Huh7, primary screen, miR-122 inhibitor project, cell-based, single point, plate reader | 0.3% of 340,000 active | Huh7 miR-122 Renilla luciferase sensor, 48 h; neutral wells = 0, positive control = 100 | activation (reporter increase), % at 12.5 µM | AID 602342, 2012;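 active = mean replicate activation score at least 90 and every replicate individually at or above 90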;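 note: higher luciferase means less miR-122 activity so hits act as miR-122 inhibitors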
Rtt109 HAT inh: inhibitors of C. albicans Rtt109/Vps75 HAT, primary screen, biochemical, ThioGlo CoA-SH fluorescence, plate reader; 0.16% of 330,000 active; inhibition, % at 34.9 µM; purified Rtt109/Vps75, 4 h; AID 540336, 2011; Histone acetyltransferase RTT109 (Candida albicans (strain SC5314 / ATCC MYA-2876)), …;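 active = inhibition of at least 50% in every replicate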
Target sequence (Q5AAJ8 whole entry, looked up): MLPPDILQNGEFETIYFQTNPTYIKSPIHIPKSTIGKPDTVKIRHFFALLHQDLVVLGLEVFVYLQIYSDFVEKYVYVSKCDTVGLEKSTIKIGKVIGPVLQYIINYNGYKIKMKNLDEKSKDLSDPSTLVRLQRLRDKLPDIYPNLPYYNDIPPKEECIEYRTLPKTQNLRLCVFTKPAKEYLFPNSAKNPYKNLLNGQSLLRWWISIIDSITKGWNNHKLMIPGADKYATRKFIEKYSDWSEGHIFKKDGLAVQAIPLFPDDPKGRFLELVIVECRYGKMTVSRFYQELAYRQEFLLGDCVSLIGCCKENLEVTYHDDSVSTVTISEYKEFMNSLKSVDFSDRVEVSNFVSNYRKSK
ERAP1 inh: human ERAP1 aminopeptidase inhibitors, primary screen, biochemical, single point, plate reader | Endoplasmic reticulum aminopeptidase 1 (Homo sapiens), Q9NZ08 | recombinant ERAP1, Leu-AMC fluorescence, 60 min | inhibition, % at 10.7 µM | 0.15% of 340,000 active;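 active = mean replicate inhibition of at least 30%, or all replicates individually reaching that 30% level; inactive = mean below 30% and not every replicate reaching it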;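 note: 0% = neutral control wells and 100% = L-leucinethiol positive control wells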
S100A4 inh HTS: inhibitors of S100A4-myosin IIA peptide binding, primary screen, biochemical, fluorescence polarization, TAMRA-MyoIIA peptide | Protein S100-A4 (Homo sapiens), P26447 | inhibition, % at 10.7 µM | 0.14% of 360,000 active;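 active = mean inhibition of at least 70% across replicates, with every replicate also reaching that level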
Target sequence (P26447 whole entry, looked up): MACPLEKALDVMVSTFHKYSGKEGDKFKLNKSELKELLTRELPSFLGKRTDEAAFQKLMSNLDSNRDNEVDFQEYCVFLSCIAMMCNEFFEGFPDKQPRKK
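Material: S100A4 monomer protein / Buffer or medium: 50 mM HEPES pH 7.2, 10 mM CaCl2, 100 mM KCl / Times: 5 min incubation before reading / Benchmarks: neutral control DMSO, positive control TFP / Reagent: labelled myosin peptide probe, 5 nM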
AF4-AF9 inh: inhibitors of AF4 peptide binding to AF9, primary screen, biochemical, AlphaScreen, biotin-AF4 peptide, FLAG-AF9, single point | Protein AF-9 (Homo sapiens), P42568 | inhibition, % at 10 µM | 0.47% of 350,000 active | AID 651704, 2012;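 active = every replicate reaching a set inhibition limit, whatever the replicate mean, cut at about 25% in these data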;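 note: 0% = plate neutral control median and 100% = total signal loss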
Numbers without * were called inactive; u = inconclusive; x = no result shown; + = active, no number; ! = repeats disagree; [ ] = remark or other dose. A selection: hits, their analogues and other compounds. The true share with any hit is near 0.86%.

SMILES | miR-122 sensor | Rtt109 HAT inh | ERAP1 inh | S100A4 inh HTS | AF4-AF9 inh
Oc1ccc(/C=N/N=C(c2ccccc2)c2ccccc2)c(O)c1O | x | 5 | x | x | x
CCCCNS(=O)(=O)c1ccc2nc(-c3cccnc3)cc(C(=O)NC(C)C)c2c1 | 69 | -12 | 1 | -1 | 1
COc1ccc(NC(=O)N(C)C[C@@H]2Oc3ccc(NC(=O)CCC(F)(F)F)cc3C(=O)N([C@H](C)CO)C[C@@H]2C)cc1 | 4[16.7 µM] | x | x | x | -2
CC1(C)Cc2c(c(N3CCOCC3)nc3sc4c(NCC5CCCO5)nnnc4c23)CS1 (stereo unspecified) | -23 | 6 | -2 | -3 | 26*
CN1/C(=C\C=N\O)C(C)(C)c2ccccc21 | 7 | x | -3 | -10 | 2
C[C@H](CO)N1C[C@H](C)[C@@H](CN(C)C(=O)[C@H](Cc2ccccc2)N(C)C)OCc2ccccc2-c2c(n(C)c3ccccc23)C1=O | x | x | 0 | -12 | 37*
O=C1CCc2cc(NS(=O)(=O)c3ccccc3)cc3c2N1CCC3 | 63 | 2 | -1 | -2 | 0
COc1cccc2c(=O)n(CC(=O)Nc3ccc(F)cc3F)ccc12 | 1 | -5 | x | -5 | 3
Cc1ccc(Nc2c(-c3ccccn3)nc3cc(C)ccn23)cc1 | -36 | x | -5 | -11 | 37*
Cc1nnc(N/N=C/c2ccccc2O)n1N | x | -3 | 4 | -1 | -4
CCC(=O)N1[C@@H]2c3ccc(-c4ccncc4)c(=O)n3C[C@H]1[C@H](CO)[C@H]2C(=O)NC1Cc2ccccc2C1 | x | x | 8 | 154* | -11
C(=C\c1sc(Nc2ccccc2)n[n+]1-c1ccccc1)/c1ccccc1 | -3 | -2 | x | -2 | 31*
CO[C@@H]1CN(C)C(=O)c2cc(NC(=O)Nc3ccccc3Cl)ccc2OC[C@@H](C)N(C)C[C@H]1C | 9[16.7 µM] | x | -2 | -14 | 0
C[C@H](CO)N1C[C@H](C)[C@@H](CN(C)Cc2ccc(C(=O)O)cc2)Oc2ccc(NC(=O)CCC(F)(F)F)cc2C1=O | 8[16.7 µM] | x | -1 | 20 | -4
C[C@H](CO)N1C[C@H](C)[C@@H](CN(C)Cc2ccc(C(F)(F)F)cc2)Oc2c(NS(=O)(=O)c3cccs3)cccc2C1=O | 4[16.7 µM] | x | 6 | 2 | -8
Cc1ccccc1S(=O)(=O)NCC[C@H]1CC[C@H](NC(=O)C2CCC2)[C@H](CO)O1 | x | x | -3 | 102* | 2
NC(=O)C1CCN(C2=C(NS(=O)(=O)c3ccc(Br)cc3)C(=O)c3ccccc3C2=O)CC1 | 4 | 4 | -1 | -3 | 32*
O=C(C1CCCC1)N1CCCCN2[C@H](CO)[C@@H](c3ccc(C#CC4(O)CCCC4)cc3)[C@H]2C1 | -28[16.7 µM] | x | 4 | 126* | 0
N#CCc1ccc(NS(=O)(=O)c2ccc(C3CCCCC3)cc2)cc1 | 182* | 19 | 1 | 0 | -7
Cc1ccc(S(=O)(=O)N(C)C[C@@H]2OCCCC[C@H](C)Oc3ccc(NC(=O)NC4CCCCC4)cc3C(=O)N([C@@H](C)CO)C[C@H]2C)cc1 | -5[16.7 µM] | x | 2 | -1 | 26*
OC(CNC1CCCCCC1)COc1cccc2ccccc12 (stereo unspecified) | 2 | 6 | 3 | 0 | 4
CO[C@@H](CN(C)S(=O)(=O)c1ccccc1)[C@@H](C)CN(Cc1ccccc1Cl)[C@@H](C)CO | x | x | 0 | 7 | 1
C[C@@H]1CCCCO[C@@H](CN(C)Cc2ccc(C(=O)O)cc2)[C@H](C)CN([C@H](C)CO)C(=O)c2cc(NS(=O)(=O)c3ccccc3)ccc2O1 | 9[16.7 µM] | x | x | x | x
COc1cccc2c1C(=O)c1c(O)c3c(c(O)c1C2=O)CC(O)(C(C)=O)CC3OC1CC(N(C)C)C(O)C(C)O1 (stereo unspecified) | -21 | 2 | 6 | + | 14
COc1cc(/C=N/O)ccc1OCc1ccc(Cl)cc1 | x | x | 1 | -17 | -1
SMILES | miR-122 sensor | Rtt109 HAT inh | ERAP1 inh | S100A4 inh HTS | AF4-AF9 inh
CCn1cc(S(=O)(=O)CC(=O)Nc2ccc(C)cc2)c2ccccc21 | 98* | 9 | x | x | x
C/C(=N/NC(=O)c1cc2ccccc2cc1O)C1C(=O)c2ccccc2C1=O | 2 | -2 | x | x | x
Cc1cccc(C)c1C(O)c1ncc(-c2ccccc2F)[nH]1 (stereo unspecified) | 11 | x | 4 | 2 | -7
COc1ccc(C#Cc2ccc([C@H]3[C@@H](CO)N4CCCCN(C(=O)Nc5ccccc5)C[C@@H]34)cc2)cc1 | 11[16.7 µM] | x | 2 | 2 | -4
COC(=O)C1=C(C)NC(C)=C(C(=O)OC)C1C(=O)OCC(=O)N1c2ccccc2CC1C (stereo unspecified) | -3 | 1 | 48* | -2 | -1
COc1cccc(C(=O)NC2CCCN(C3Cc4ccccc4C3)C2)c1OC (stereo unspecified) | 2 | 1 | -4 | -1 | 26*
Cc1nnc(N/N=C/c2cc(C)n(-c3ccc(F)cc3)c2C)n1N | x | 16 | -5 | -2 | 54*
O=C(O)CCc1ccc(-c2cccs2)o1 | 4 | 53* | x | x | x
CCn1c(/C=C\c2ccccc2C)nc2ccccc2c1=O | -1 | -16 | 0 | -2 | 31*
CCN(C/C=C/c1ccccc1OC)Cc1ccccc1 | 4 | -3 | -2 | -15 | -4
COc1ccc(S(=O)(=O)N(C)C[C@H]2Oc3ncc(-c4ccncc4)cc3C(=O)N([C@@H](C)CO)C[C@H]2C)cc1 | -4[16.7 µM] | x | 6 | 90* | -33
N#Cc1ccc(C23OCCN2CCn2c3c3ccccc3[n+]2[O-])cc1 (stereo unspecified) | 1 | -16 | 5 | 3 | 48*
CCCNC(=O)N1CC2(C1)CN(Cc1cccc(OC)c1)[C@H](CO)c1[nH]c3cc(OC)ccc3c12 | x | x | -3 | 13 | 1
CCCC(=O)NC(c1ccccc1)c1ccc2cccnc2c1O (stereo unspecified) | -25 | 4 | 0 | 25 | u
O=C(C1CCCCC1)N1C[C@@H]2[C@H](c3ccccc31)[C@H](CO)N2Cc1ccccc1Cl | -40[16.7 µM] | x | 4 | -3 | 2
CCCNC(=O)N[C@H]1CC[C@H](CC(=O)NC2CCC2)O[C@@H]1CO | -10[16.7 µM] | x | x | x | 3

High-throughput results: PubChem, Broad Institute
